Columns and labels:
[1] = species on record: Homo sapiens; assay: Inhibition of LPS-stimulated TNFalpha release in human whole blood; type: functional, organism-based
[2] = molecular target: Voltage-gated L-type calcium channel (Homo sapiens, UniProt Q13936+Q13698+Q01668+O60840); assay: Binding affinity to DLZ binding site of calcium channel; type: protein assay
[3] = system: THP-1; assay: Inhibition of LPS-stimulated TNFalpha release in human THP1 cells; type: functional, cell-based
How it was run: (§1)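 THP-1 cells at 2.5 · 10⁶/mL suspended in a PBS-based medium. Compound added in DMSO, then LPS. Incubated 4 h at 37 °C under CO₂. TNF-α in the supernatant measured by sandwich ELISA, with anti-human TNF-α as the capture antibody.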

[4] = molecular target: Mitogen-activated protein kinase 14 (Homo sapiens, UniProt Q16539); assay: Inhibition of p38alpha
Mitogen-activated protein kinase 14, sequence (Q16539 whole entry): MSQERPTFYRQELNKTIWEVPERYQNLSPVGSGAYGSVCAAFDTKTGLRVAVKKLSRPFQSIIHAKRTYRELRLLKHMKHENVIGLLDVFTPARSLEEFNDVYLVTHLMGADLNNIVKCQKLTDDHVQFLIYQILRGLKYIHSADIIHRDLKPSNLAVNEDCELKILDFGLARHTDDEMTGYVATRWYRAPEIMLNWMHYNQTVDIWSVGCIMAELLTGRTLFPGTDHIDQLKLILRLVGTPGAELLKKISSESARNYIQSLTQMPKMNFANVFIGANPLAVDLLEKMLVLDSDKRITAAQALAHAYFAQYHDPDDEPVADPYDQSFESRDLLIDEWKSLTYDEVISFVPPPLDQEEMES

[5] = molecular target: Voltage-gated inwardly rectifying potassium channel KCNH2 (Homo sapiens, UniProt Q12809); assay: Binding affinity to iKr potassium channel
Voltage-gated inwardly rectifying potassium channel KCNH2, sequence (Q12809 whole entry): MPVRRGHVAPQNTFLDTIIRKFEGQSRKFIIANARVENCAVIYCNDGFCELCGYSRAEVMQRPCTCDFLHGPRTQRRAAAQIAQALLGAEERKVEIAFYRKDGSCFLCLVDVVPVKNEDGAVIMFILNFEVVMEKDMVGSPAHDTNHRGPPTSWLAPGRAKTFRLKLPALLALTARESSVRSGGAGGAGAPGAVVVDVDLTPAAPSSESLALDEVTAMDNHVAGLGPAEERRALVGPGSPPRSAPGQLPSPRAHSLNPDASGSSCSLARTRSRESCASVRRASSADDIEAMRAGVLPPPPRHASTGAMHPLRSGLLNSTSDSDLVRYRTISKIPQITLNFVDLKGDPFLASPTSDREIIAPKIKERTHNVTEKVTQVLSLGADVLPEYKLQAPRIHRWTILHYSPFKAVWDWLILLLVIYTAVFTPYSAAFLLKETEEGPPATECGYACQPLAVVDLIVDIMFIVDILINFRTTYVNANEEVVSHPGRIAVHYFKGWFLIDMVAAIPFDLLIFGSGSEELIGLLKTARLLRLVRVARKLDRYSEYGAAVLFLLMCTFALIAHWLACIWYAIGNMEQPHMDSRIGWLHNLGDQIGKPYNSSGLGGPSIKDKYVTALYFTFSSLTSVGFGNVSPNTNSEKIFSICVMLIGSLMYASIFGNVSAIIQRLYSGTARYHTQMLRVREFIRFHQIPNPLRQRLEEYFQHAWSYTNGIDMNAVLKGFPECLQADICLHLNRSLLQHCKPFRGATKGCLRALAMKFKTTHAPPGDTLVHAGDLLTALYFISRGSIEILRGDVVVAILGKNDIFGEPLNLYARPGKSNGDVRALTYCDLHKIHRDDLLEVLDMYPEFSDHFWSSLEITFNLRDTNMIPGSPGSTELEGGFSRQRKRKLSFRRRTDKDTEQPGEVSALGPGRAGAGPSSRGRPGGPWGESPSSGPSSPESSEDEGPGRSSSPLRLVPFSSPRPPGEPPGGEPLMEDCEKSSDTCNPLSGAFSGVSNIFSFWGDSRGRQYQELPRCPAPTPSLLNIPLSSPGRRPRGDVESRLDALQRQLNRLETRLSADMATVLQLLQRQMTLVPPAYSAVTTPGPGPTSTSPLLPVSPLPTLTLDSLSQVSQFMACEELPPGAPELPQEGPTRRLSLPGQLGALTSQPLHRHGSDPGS

[6] = species on record: Homo sapiens; assay: Inhibition of LPS-stimulated TNFalpha release in human whole blood upto 15 uM; type: functional, organism-based
[7] = system: THP-1; assay: Inhibition of LPS-stimulated TNFalpha release in human THP1 cells upto 15 uM; type: functional, cell-based; how it was run: as §1
[8] = Oral bioavailability in rat; type: ADME, organism-based; settings: in vivo
[9] = Half life in rat; type: ADME, organism-based; settings: in vivo

| SMILES | IC50 [1] [µM] | Activity [2] [µM] | IC50 [3] [µM] | IC50 [4] [µM] | Activity [5] [µM] | IC50 [6] | IC50 [7] | bioavailability [8] [%] | half-life [9] [h] |
| --- | --- | --- | --- | --- | --- | --- | --- | --- | --- |
| O=C1NCc2c(-c3ccccc3Cl)nc(N3CCc4[nH]ncc4C3)nc2N1c1c(Cl)cccc1Cl | 0.5 | > 30 | 0.028 | 0.0019 | 10 |  |  |  |  |
| CN(C)CCOc1nc(-c2ccccc2Cl)c2c(n1)N(c1c(Cl)cccc1Cl)C(=O)NC2 | 0.25 | 8.8 | 0.021 | 0.0042 | 10 |  |  |  |  |
| CC(C)(C)CNc1nc(-c2ccccc2Cl)c2c(n1)N(c1c(Cl)cccc1Cl)C(=O)NC2 | 1 | > 30 | 0.021 | 0.0008 | 10 |  |  |  |  |
| CC(C)Nc1nc(-c2ccccc2Cl)c2c(n1)N(c1c(Cl)cccc1Cl)C(=O)NC2 |  | 10 | 0.038 | 0.0011 | 4.5 | Not Active |  |  |  |
| CSc1nc(-c2ccccc2Cl)c2c(n1)N(c1c(Cl)cccc1Cl)C(=O)NC2 |  | 6 | 0.7 | 0.01 |  | Not Active |  |  |  |
| COCCNc1nc(-c2ccc(Cl)cc2Cl)c2c(n1)N(c1c(Cl)cccc1Cl)C(=O)NC2 | 0.27 | > 10 | 0.097 | 0.002 | 3 |  |  |  |  |
| CN(C)c1nc(-c2ccccc2Cl)c2c(n1)N(c1c(Cl)cccc1Cl)C(=O)NC2 |  | > 10 |  | 0.003 | 6 | Not Active | Not Active |  |  |
| O=C1NCc2c(-c3ccc(F)cc3F)cc(C3CCNCC3)cc2N1c1c(Cl)cccc1Cl | 0.01 |  |  |  |  |  |  |  |  |
| O=C1NCc2c(-c3ccccc3Cl)nc(N3CCOCC3)nc2N1c1c(Cl)cccc1Cl |  | 6 | 0.5 | 0.002 |  | Not Active |  |  |  |
| O=C1NCc2c(-c3ccccc3Cl)nc(O)nc2N1c1c(Cl)cccc1Cl |  | 7 | 0.17 | 0.004 | 4.6 | Not Active |  |  |  |
| CN(C)CCN1CCN(c2nc(-c3ccc(Cl)cc3Cl)c3c(n2)N(c2c(Cl)cccc2Cl)C(=O)NC3)CC1 | 0.042 | 0.22 | 0.022 | 0.001 |  |  |  | 3 |  |
| O=C1NCc2c(-c3ccccc3Cl)nc(NC3CN4CCC3CC4)nc2N1c1c(Cl)cccc1Cl (stereo not drawn) | 0.36 | 1.3 | 0.034 | 0.0012 | 5.8 |  |  |  |  |
| CC(C)N1CCN(c2nc(-c3ccc(Cl)cc3Cl)c3c(n2)N(c2c(Cl)cccc2Cl)C(=O)NC3)CC1 | 1.94 | 0.7 | 0.33 | 0.02 | 0.2 |  |  |  |  |
| O=C1NCc2c(-c3ccccc3Cl)nc(NN3CCOCC3)nc2N1c1c(Cl)cccc1Cl | 1 | 7 | 0.099 | 0.004 | 6.9 |  |  |  |  |
| CN(C)CCNc1nc(-c2ccc(Cl)cc2Cl)c2c(n1)N(c1c(Cl)cccc1Cl)C(=O)NC2 | 0.032 | 1 | 0.02 | 0.0056 | 0.5 |  |  |  |  |
| CC(C)N1CCC(c2cc(-c3ccc(F)cc3F)c3c(c2)N(c2c(Cl)cccc2Cl)C(=O)NC3)CC1 | 0.02 |  |  | 0.0002 |  |  |  |  |  |
| CC(C)N1CCC(Nc2nc(-c3ccccc3Cl)c3c(n2)N(c2c(Cl)cccc2Cl)C(=O)NC3)CC1 | 0.015 | 3.3 | 0.001 | 0.0006 | 6.4 |  |  | 24 | 2 |
| CC(C)N1CCC(c2cc3c(c(-c4ccccc4Cl)n2)CNC(=O)N3c2c(Cl)cccc2Cl)CC1 |  |  |  |  |  |  |  | 18 | 2.1 |
| CC1(C)CC(Nc2nc(-c3ccccc3Cl)c3c(n2)N(c2c(Cl)cccc2Cl)C(=O)NC3)CC(C)(C)N1 | 0.038 | 1.2 | 0.0026 | 0.0007 | 4.5 |  |  |  |  |
| CNc1nc(-c2ccccc2Cl)c2c(n1)N(c1c(Cl)cccc1Cl)C(=O)NC2 | 0.85 | 10 | 0.022 | 0.002 | 6.4 |  |  |  |  |
| CN1C2CCC1CC(Nc1nc(-c3ccccc3Cl)c3c(n1)N(c1c(Cl)cccc1Cl)C(=O)NC3)C2 (stereo not drawn) | 0.017 | 2.2 | 0.0026 | 0.0005 | 8.9 |  |  |  |  |
| CN(C)CCN1CCN(c2nc(-c3ccccc3Cl)c3c(n2)N(c2c(Cl)cccc2Cl)C(=O)NC3)CC1 | 0.1 | 1.7 | 0.0023 | 0.0005 | 3.8 |  |  |  |  |
| CS(=O)(=O)c1nc(-c2ccccc2Cl)c2c(n1)N(c1c(Cl)cccc1Cl)C(=O)NC2 |  | > 10 | 0.5 | 0.0042 | 9 | Not Active |  |  |  |
| Nc1nc(-c2ccccc2Cl)c2c(n1)N(c1c(Cl)cccc1Cl)C(=O)NC2 | 2 | 9.2 | 0.081 | 0.0053 |  |  |  | 100 | 1.1 |
| O=C1NCc2c(-c3ccccc3Cl)cc(O)cc2N1c1c(Cl)cccc1Cl |  |  |  | 0.002 |  |  |  |  |  |
| C[C@@H]1CN(c2nc(-c3ccc(Cl)cc3Cl)c3c(n2)N(c2c(Cl)cccc2Cl)C(=O)NC3)C[C@H](C)O1 |  | 6 | 0.5 | 0.002 | 5 | Not Active |  |  |  |
| Nc1cc(-c2ccccc2Cl)c2c(c1)N(c1c(Cl)cccc1Cl)C(=O)NC2 |  |  |  | 0.006 |  |  |  |  |  |
